Molecules are shown by their SMILES.

In BindingDB's records for doi:10.1021/jm950797i (Medichem Research, 1996) one finds IC50 data, which are given here for 3 compounds.

The target in test [1] is T1, Gag-Pol polyprotein [489-587] (Human immunodeficiency virus 1, UniProt P04585).
T1 construct: 489-587
Description: Inhibitory activity against RNA-dependent DNA polymerase (RDDP) of HIV-1 RT Nucleic Acid polymerase. The method in brief:
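Purified dimeric (p66/p51) HIV-1 RT (0.08 µg) in pH 8.0 Tris-HCl with KCl, MgCl2, DTT, glutathione, EGTA and BSA. Template-primer was 41 µM poly(rA) with 9.5 µM oligo(dT), plus 20 µM TTP and [3H]TTP. Incubated 1 h at 37 °C, stopped at 80 °C, and counted on filters. Prescreened at 200 µg/mL; IC50 taken from 10 half-log doses in duplicate.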

Test [2] concerns the target T1, Gag-Pol polyprotein [489-587]. Description: Inhibitory activity against DNA -dependent DNA polymerase (DDDP) of HIV-1 RT Nucleic Acid polymerase. In a few lines: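 Dimeric (p66/p51) HIV-1 RT in the RT buffer, reacted 1 h at 37 °C. Template was activated calf thymus DNA (final 20 µg/mL), with dATP, dCTP and dGTP each at final 50 µM plus 5 µCi [3H]TTP. Acid-insoluble label was counted by scintillation. Prescreened at 200 µg/mL, then 10 half-log concentrations in duplicate; IC50 read from dose-response curves.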

Test [3] shares this target. The experiment in a line: Inhibitory activity against TIBO-resistant HIV-1 RT Nucleic Acid polymerase.

As usually defined, the IC50 is the midpoint of a concentration-inhibition curve. For `CCCc1cc(=O)oc2c3c(c4c(c12)OC(C)(C)C=C4)O[C@@H](C)[C@H](C)[C@@H]3O`, the IC50 came out at 27.8 µM in test [1] and 156 µM in test [2].

Turning to `CCCc1cc(=O)oc2c3c(c4c(c12)OC(C)(C)C=C4)O[C@H](C)[C@@H](C)[C@@H]3O` [(10R,11S,12S)-12-Hydroxy-6,6,10,11-tetramethyl-4-propyl-11,12-dihydro-6H,10H-dipyrano[2,3-f;2',3'-h]chromen-2-one], the IC50 in test [3] came to 10.1 µM; in test [2] it was 0.38 µM.

With `CCCc1cc(=O)oc2c3c(c4c(c12)OC(C)(C)C=C4)O[C@@H](C)C(C)[C@@H]3O` (stereo partly drawn) [(10S,12S)-12-Hydroxy-6,6,10,11-tetramethyl-4-propyl-11,12-dihydro-6H,10H-dipyrano[2,3-f;2',3'-h]chromen-2-one], the IC50 is 17.6 µM in test [3], 0.97 µM in test [1] and 0.7 µM in test [2].
